In assay [1] the test system is HeLa. The assay is described as follows: Induction of apoptosis in human HeLa cells assessed as inhibition of DNA synthesis after 24 hrs by BrdU staining-based ELISA. It counts as functional, cell-based. The method in brief:
(§1)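 Cells seeded at 25,000/well; compounds added 24 h after seeding at a range of concentrations and incubated 24 h. Cells fixed, then colorimetric BrdU-incorporation ELISA. Absorbance read at 370-492 nm over 3 intervals of 5 min. Mean of three separate experiments with triplicate samples.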
For orientation: Uptake of a labelled nucleoside into DNA is a usual measure of proliferation.

Assay [2] concerns Caco-2. The assay is described as follows: Induction of apoptosis in human Caco2 cells assessed as necrotic cells at 0.05 uM after 48 hrs by Annexin V/propidium iodide staining-based flow cytometric analysis (reference value: 0.41 +/- 0.02%). It counts as functional. Background: Flow cytometry measures light scatter and fluorescence of single cells or particles in a stream.
Assay [3] has as its system HeLa. The assay is described as follows: Induction of apoptosis in human HeLa cells assessed as p53 phosphorylation at Ser15 by Western blotting analysis. It counts as functional, cell-based. The method in brief: (§2)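 Cells treated 24 h. About 10^6 cells lysed on ice 15 min in Hepes pH 7.4/Triton X-100 buffer with phosphatase and protease inhibitors, then spun 13,000 × g. 30 µg protein run on 12% SDS-PAGE and blotted to nitrocellulose. Primary anti-phospho-p53 (Ser15) and anti-p53 at 1:1000 for 2 h at room temperature, then HRP secondary and ECL densitometry. Results referred to untreated control.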
In general terms: In western blotting, separated proteins are transferred to a membrane and probed.

A further assay has as its system A-375. The assay is described as follows: Induction of apoptosis in human A375 cells assessed as p53 phosphorylation at Ser15 by Western blotting analysis. It counts as functional, cell-based. In outline:
as §2

Assay [4] has as its system Caco-2. The assay is described as follows: Induction of apoptosis in human Caco2 cells assessed as vital cells at 0.5 uM after 48 hrs by Annexin V/propidium iodide staining-based flow cytometric analysis (reference value: 96.67 +/- 1.02%). It is filed as functional.
For assay [5], the system named is Caco-2. The assay is described as follows: Induction of apoptosis in human Caco2 cells assessed as vital cells at 0.05 uM after 24 hrs by Annexin V/propidium iodide staining-based flow cytometric analysis (reference value: 96.67 +/- 1.02%). It is filed as functional.
Assay [6] is described as follows: Cytotoxicity against human Caco2 cells after 24 hrs by MTT assay. The conditions noted are these: Caco-2, 24 h. It counts as functional, cell-based.
The test system of another assay is MDA-MB-231. The assay is described as follows: Induction of apoptosis in human MDA-MB-231 cells assessed as inhibition of DNA synthesis after 24 hrs by BrdU staining-based ELISA. It counts as functional, cell-based. In outline:
as §1

Another assay deals with Jurkat. The assay is described as follows: Cytotoxicity against human Jurkat cells after 24 hrs by MTT assay. It counts as functional, cell-based. The method in brief:
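Cells seeded at 25000 per well and held 24 h at 37 °C in 5% CO2. Medium was then renewed and compounds added at increasing concentrations (DMSO 0.1%, or water for topotecan) for 24 h. MTT solution (5 mg/mL) was added for 3 h at 37 °C, then absorbance read at 570 nm, corrected at 630 nm. IC50 in µM.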

The test system of assay [7] is Caco-2. The assay is described as follows: Induction of apoptosis in human Caco2 cells assessed as necrotic cells at 0.05 uM after 24 hrs by Annexin V/propidium iodide staining-based flow cytometric analysis (reference value: 0.41 +/- 0.02%). It counts as functional.
Assay [8] deals with Caco-2. The assay is described as follows: Induction of apoptosis in human Caco2 cells assessed as late apoptotic cells at 0.05 uM after 48 hrs by Annexin V/propidium iodide staining-based flow cytometric analysis (reference value: 2.20 +/- 0.77%). It is filed as functional.
Assay [9] relates to Caco-2. The assay is described as follows: Induction of apoptosis in human Caco2 cells assessed as early apoptotic cells at 0.05 uM after 24 hrs by Annexin V/propidium iodide staining-based flow cytometric analysis (reference value: 0.72 +/- 0.03%). It counts as functional.
The test system of assay [10] is Caco-2. The assay is described as follows: Induction of apoptosis in human Caco2 cells assessed as early apoptotic cells at 0.05 uM after 48 hrs by Annexin V/propidium iodide staining-based flow cytometric analysis (reference value: 0.72 +/- 0.03%). It is filed as functional.
In assay [11] the test system is HeLa. The assay is described as follows: Induction of apoptosis in human HeLa cells assessed as inhibition of DNA synthesis at 0.8 to 1.6 uM after 24 hrs by BrdU staining-based ELISA. It counts as functional, cell-based. The method in brief:
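BrdU colorimetric cell proliferation ELISA. Cells seeded at 25,000 per well, compounds added 24 h after seeding and incubated 24 h. Cells fixed and the immunoassay run per kit. Absorbance read at 370-492 nm over 3 intervals of 5 min; absorbance difference proportional to BrdU incorporation. Mean of three separate experiments in triplicate, compared with untreated control.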

Assay [12] concerns Caco-2. The assay is described as follows: Induction of apoptosis in human Caco2 cells assessed as early apoptotic cells at 0.5 uM after 48 hrs by Annexin V/propidium iodide staining-based flow cytometric analysis (reference value: 0.72 +/- 0.03%). It is filed as functional.

The source made the active and inactive calls. No cut-off for these calls is given here.

By IC50 is commonly meant the concentration at which inhibition is half-maximal. A higher IC50 goes with a need for much substance.

For the compound `CC[C@@]1(O)C(=O)OCc2c1cc1n(c2=O)Cc2cc3c(CN(C)C)c(O)ccc3nc2-1.Cl` [TOPOTECAN HYDROCHLORIDE], the inhibition entry in the assay with HeLa [1] and in the assay with MDA-MB-231 was “Dose-dependent effect” throughout. Further, the Activity turned out to be 2.36% in the assay with Caco-2 [2]; 38.26% with Caco-2 [4]; 71.4% with Caco-2 [5]; 3.64% in the assay on Caco-2 [7]; 48.06% with Caco-2 [8]; 5.42% with Caco-2 [9]. Besides, the Activity in the assay with Caco-2 [10] was determined as 2.36%; with Caco-2 [12] it was 5.74%. Also, the outcome with HeLa [3] was inactive. Also, the outcome in the assay with A-375 and in the assay on HeLa [11] was Active. The concentration for half-maximal inhibition (IC50) is 119 nM in assay [6] and 127 nM in the assay with Jurkat.

Source of the values: ChEMBL document CHEMBL3351736, “A promising camptothecin derivative: Semisynthesis, antitumor activity and intestinal permeability” (Eur J Med Chem, 2014).
